This note sets out measurements from ChEMBL document CHEMBL3425415, “An antibacterial ortho-quinone diterpenoid and its derivatives from Caryopteris mongolica” (2015).

Calls of active or inactive are those of the source. No cut-off for these calls is given here.

Type in all cases: functional
The subject of test [1] is Staphylococcus aureus. The test is described as follows: Antibacterial activity against Staphylococcus aureus assessed as growth inhibition at 5 ug/disc after 24 hrs by disc diffusion method. To be noted: read-out: DIZ. In short, it runs like this:
(§1)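 Disc diffusion: 100 µL of each bacterial culture (10^6 CFU/mL), grown 18 h in nutrient broth, spread onto meat peptone agar in Petri dishes. Compound-loaded discs applied. Plates incubated 24 h at 37 °C. Inhibition zone diameter measured in mm. Treatments replicated 3-5 times, reported as mean ± S.E.M.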

Test [2] deals with Staphylococcus aureus. Kind of test: Antibacterial activity against Staphylococcus aureus assessed as growth inhibition at 500 ug/disc after 24 hrs by disc diffusion method. To be noted: for zone of inhibition at 500 µg/disc: read-out: DIZ. In short, it runs like this:
(§2)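 Disc diffusion: 100 µL inoculum (10^6 CFU/mL, grown 18 h in nutrient broth) spread on meat peptone agar plates; discs applied and incubated 24 h at 37 °C. Inhibition zone diameters measured in mm; 3-5 replicates, mean ± S.E.M.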
(In agar diffusion tests the substance spreads into inoculated agar from a disc or well.)

In test [3] the test system is Staphylococcus aureus. Kind of test: Antibacterial activity against Staphylococcus aureus assessed as growth inhibition at 50 ug/disc after 24 hrs by disc diffusion method. The settings on record: for zone of inhibition at 50 µg/disc: read-out: DIZ. The method, boiled down: as §1
Test [4] has as its system Staphylococcus epidermidis. Kind of test: Antibacterial activity against Staphylococcus epidermidis assessed as growth inhibition at 5 ug/disc after 24 hrs by disc diffusion method. The settings on record: read-out: DIZ. The method, boiled down: as §2
The subject of test [5] is Staphylococcus epidermidis. The test is described as follows: Antibacterial activity against Staphylococcus epidermidis assessed as growth inhibition at 50 ug/disc after 24 hrs by disc diffusion method. To be noted: for zone of inhibition at 50 µg/disc: read-out: DIZ. The method, boiled down:
as §1

Test [6] relates to Staphylococcus epidermidis. The test is described as follows: Antibacterial activity against Staphylococcus epidermidis assessed as growth inhibition at 500 ug/disc after 24 hrs by disc diffusion method. The settings on record: for zone of inhibition at 500 µg/disc: read-out: DIZ. The method, boiled down: as §1
In test [7] the test system is Enterococcus faecalis. Kind of test: Antibacterial activity against Enterococcus faecalis assessed as growth inhibition at 5 ug/disc after 24 hrs by disc diffusion method. The settings on record: read-out: DIZ. In short, it runs like this: as §2
Test [8] relates to Enterococcus faecalis. Kind of test: Antibacterial activity against Enterococcus faecalis assessed as growth inhibition at 50 ug/disc after 24 hrs by disc diffusion method. The settings on record: for zone of inhibition at 50 µg/disc: read-out: DIZ. The method, boiled down:
as §1

The test system of test [9] is Enterococcus faecalis. Kind of test: Antibacterial activity against Enterococcus faecalis assessed as growth inhibition at 500 ug/disc after 24 hrs by disc diffusion method. To be noted: read-out: DIZ. In short, it runs like this: as §1
The test system of test [10] is Micrococcus luteus. The test is described as follows: Antibacterial activity against Micrococcus luteus assessed as growth inhibition at 5 ug/disc after 24 hrs by disc diffusion method. The settings on record: read-out: DIZ. In short, it runs like this: as §2
The subject of test [11] is Staphylococcus aureus. Kind of test: Antibacterial activity against Staphylococcus aureus assessed as growth inhibition at 25 ug/disc after 24 hrs by disc diffusion method. To be noted: read-out: DIZ. The method, boiled down:
as §1

For test [12], the system named is Staphylococcus epidermidis. Kind of test: Antibacterial activity against Staphylococcus epidermidis assessed as growth inhibition at 25 ug/disc after 24 hrs by disc diffusion method. To be noted: read-out: DIZ. In short, it runs like this:
as §1

Test [13] concerns Enterococcus faecalis. Kind of test: Antibacterial activity against Enterococcus faecalis assessed as growth inhibition at 25 ug/disc after 24 hrs by disc diffusion method. To be noted: read-out: DIZ. In short, it runs like this: as §1
Test [14] deals with Micrococcus luteus. Kind of test: Antibacterial activity against Micrococcus luteus assessed as growth inhibition at 25 ug/disc after 24 hrs by disc diffusion method. The settings on record: read-out: DIZ. In short, it runs like this:
as §1

Test [15] deals with Micrococcus luteus. Kind of test: Antibacterial activity against Micrococcus luteus assessed as growth inhibition at 50 ug/disc after 24 hrs by disc diffusion method. The settings on record: for zone of inhibition at 50 µg/disc: read-out: DIZ. The method, boiled down:
as §1

For test [16], the system named is Micrococcus luteus. The test is described as follows: Antibacterial activity against Micrococcus luteus assessed as growth inhibition at 500 ug/disc after 24 hrs by disc diffusion method. The method, boiled down:
as §1

With `CC1=C(C)[C@@H]2CC(=O)C3=C(C(=O)C(=O)[C@]4(C[C@@H]4C)[C@@H]3O)[C@@]2(C)CC1`, the zone of inhibition at 5 µg/disc in the test on Staphylococcus aureus [1] worked out at 12.9 mm; in test [4], 15.9 mm; in the test on Enterococcus faecalis [7], 23.2 mm; in the test on Micrococcus luteus [10] it was 16.3 mm. Moreover, the zone of inhibition at 500 µg/disc with Staphylococcus aureus [2] came to 30.6 mm; in [6], 29.3 mm; in the test on Enterococcus faecalis [9], 28.7 mm. For the same compound, the zone of inhibition at 50 µg/disc with Staphylococcus aureus [3] was 22.6 mm; in test [5], 24.1 mm; in the test on Enterococcus faecalis [8] it was 24 mm. The zone of inhibition at 25 µg/disc with Staphylococcus aureus [11] came out at 21.5 mm; in [12], 23.2 mm; in the test with Enterococcus faecalis [13], 22 mm; in the test on Micrococcus luteus [14] it was 27.9 mm.
For the compound `C[C@H]1C[C@]12C(=O)OC(=O)C1=C(C(=O)C[C@H]3C(C)(C)CCC[C@]13C)[C@H]2O`, the “growth inhibition (GI)” value (in the test on Staphylococcus aureus [2]; in the test on Staphylococcus aureus [3]; in [5]; in test [6]; in the test with Enterococcus faecalis [8]; with Micrococcus luteus [15]) was “inactive” throughout. Besides, in the test with Micrococcus luteus [16], the “growth inhibition (GI)” value is “inactive”. Besides, the zone of inhibition at 500 µg/disc in the test with Enterococcus faecalis [9] came out at 9.6 mm.
With `CC1=C(C)[C@@H]2CC(=O)C3=C(C(=O)OC(=O)[C@@]4(C[C@H]4C)[C@@H]3O)[C@@]2(C)CC1`, the “growth inhibition (GI)” value (in the test on Staphylococcus aureus [3]; in test [5]; with Enterococcus faecalis [8]; in the test with Micrococcus luteus [15]) was “inactive” in each case.
As for `C[C@@H]1C[C@@]12C(=O)OC(=O)C1=C(C(=O)C[C@H]3C(C)(C)CCC[C@]13C)[C@H]2O`, the “growth inhibition (GI)” value (in the test with Staphylococcus aureus [3]; in [5]; in the test on Enterococcus faecalis [8]; with Micrococcus luteus [15]) was “inactive” in each case.
In the case of `CC(C)c1cc2c(c(O)c1O)[C@@]1(C)CCCC(C)(C)[C@@H]1[C@@H](O)C2=O` [6-ALPHA-HYDROXYDEMETHYL-CRYPTOJAPONOL], the zone of inhibition at 500 µg/disc in the test on Staphylococcus aureus [2] was 22.5 mm. The zone of inhibition at 50 µg/disc in the test on Staphylococcus aureus [3] was 11 mm; in [5] it was 11.5 mm; with Enterococcus faecalis [8] it was 13.8 mm; with Micrococcus luteus [15] it was 9.1 mm. For the same compound, the zone of inhibition at 5 µg/disc was 21.2 mm in [4], 20.2 mm with Enterococcus faecalis [7] and 17.7 mm in the test with Micrococcus luteus [10].
Regarding `CC(C)c1cc2c(c(O)c1O)[C@@]1(C)CCCC(C)(C)[C@@H]1CC2=O` [DEMETHYLCRYPTOJAPONOL], the zone of inhibition at 500 µg/disc with Staphylococcus aureus [2] was 15.8 mm. Besides, the zone of inhibition at 50 µg/disc in the test with Staphylococcus aureus [3] is 11.8 mm; in test [5] it was 13.7 mm; in the test on Enterococcus faecalis [8], 11.3 mm; in the test with Micrococcus luteus [15] it was 9 mm. For the same compound, the results for the zone of inhibition at 5 µg/disc (in test [4]; in the test with Enterococcus faecalis [7]; in the test on Micrococcus luteus [10]) were 16 mm, 15.2 mm and 13.5 mm, respectively.
In the case of `NC[C@H]1O[C@H](O[C@H]2[C@H](O)[C@@H](O[C@H]3O[C@H](CO)[C@@H](O)[C@H](N)[C@H]3O)[C@H](N)C[C@@H]2N)[C@H](O)[C@@H](O)[C@@H]1O` [KANAMYCIN], the zone of inhibition at 5 µg/disc came out at 16.3 mm in the test on Staphylococcus aureus [1], 20.5 mm in [4] and 16 mm in the test with Micrococcus luteus [10]. Also, the zone of inhibition at 50 µg/disc in the test on Enterococcus faecalis [8] turned out to be 17.9 mm.
`CC(C)c1cc2c(c(O)c1O)[C@@]1(C)CCCC(C)(C)C1=C(O)C2=O` [14-DEOXYCOLEON U]: the zone of inhibition at 500 µg/disc in the test with Staphylococcus aureus [2] came to 17.8 mm; in test [6], 18.2 mm; in the test on Enterococcus faecalis [9] it was 16.8 mm; in the test on Micrococcus luteus [16] (read-out: DIZ), 14.8 mm. Also, the zone of inhibition at 50 µg/disc in the test with Staphylococcus aureus [3] is 10.2 mm; in [5] it was 10.2 mm; in the test on Enterococcus faecalis [8] it was 10.5 mm; in the test on Micrococcus luteus [15] it was 9 mm.
